The target of test [1] is Histamine H2 receptor (Cavia porcellus) (UniProt P47747). Description: Inhibition of the positive chronotropic response (histamine H2 receptor antagonism) of guinea pig right atrium relative to cimetidine. Format: functional, tissue-based. To be noted: Cardiac atrium.
The next test has as its target Histamine H2 receptor (Cavia porcellus, UniProt P47747). As to the kind of experiment: Histamine H2 receptor antagonistic activity on the isolated guinea pig right atrium. Particulars: read-out: pA2 (converted).
The target of a further test is Histamine H1 receptor (Cavia porcellus, UniProt P31389). As to the kind of experiment: (§1) Histamine H1 receptor antagonistic activity on the isolated guinea pig ileum determined by Schild plot. Format: functional, tissue-based. Particulars: read-out: pA2 (converted). In a few lines:
(§2)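 Whole proximal guinea pig ileum segments in Tyrode's solution gassed with 95% O2/5% CO2, isotonic recording at 10 mN load. Cumulative histamine (0.01-3 μM) curves. Antagonist applied 10 min before the curve. pK_B from concentration ratio, or pA2 by Schild plot.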

For test [2], the target named is Muscarinic acetylcholine receptor M3 (Cavia porcellus) (UniProt Q8VH26). Description: muscarinic acetylcholine receptor M3 antagonistic activity on the isolated guinea pig ileum determined by Schild plot. Format: functional, tissue-based. In a few lines: (§3)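 Guinea pig proximal ileum, isotonic recording under a 10 mN load in gassed Tyrode's solution. Cumulative carbachol (3-300 nM) curves as reference agonist. Antagonist incubated 10 min. pK_B calculated from concentration ratio, or pA2 by Schild plot.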
Muscarinic acetylcholine receptor M3 (Cavia porcellus), sequence (Q8VH26 1-587): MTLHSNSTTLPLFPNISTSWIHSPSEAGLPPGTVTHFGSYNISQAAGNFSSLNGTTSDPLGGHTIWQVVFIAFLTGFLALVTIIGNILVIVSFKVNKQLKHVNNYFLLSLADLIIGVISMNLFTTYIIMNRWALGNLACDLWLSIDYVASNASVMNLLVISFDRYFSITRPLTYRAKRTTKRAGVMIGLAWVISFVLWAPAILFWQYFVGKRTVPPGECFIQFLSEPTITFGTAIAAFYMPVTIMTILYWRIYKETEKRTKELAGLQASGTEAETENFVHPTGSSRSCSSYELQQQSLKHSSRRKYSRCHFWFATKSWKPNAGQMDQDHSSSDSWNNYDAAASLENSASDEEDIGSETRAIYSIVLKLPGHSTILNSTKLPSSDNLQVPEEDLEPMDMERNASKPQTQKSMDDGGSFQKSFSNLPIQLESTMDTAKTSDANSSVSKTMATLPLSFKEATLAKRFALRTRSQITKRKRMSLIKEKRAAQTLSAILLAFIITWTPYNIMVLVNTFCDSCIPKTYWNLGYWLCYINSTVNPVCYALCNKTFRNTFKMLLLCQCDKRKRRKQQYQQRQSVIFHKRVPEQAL

Test [3] has as its target Histamine H2 receptor (Cavia porcellus) (UniProt P47747). As to the kind of experiment: Histamine H2 receptor antagonistic activity at concentrations of 0.03 and 0.1 uM on the isolated guinea pig right atrium. To be noted: Cardiac atrium. The test is classed as functional, tissue-based.
The target of test [4] is Muscarinic acetylcholine receptor M3 (Cavia porcellus, UniProt Q8VH26). As to the kind of experiment: muscarinic acetylcholine receptor M3-antagonistic activity on the isolated guinea pig ileum determined by Schild plot. The test is classed as functional, tissue-based. To be noted: read-out: pA2 (converted). In a few lines:
as §3

In test [5] the target is Histamine H1 receptor (Cavia porcellus) (UniProt P31389). Described as §1. The test is classed as functional, tissue-based. In a few lines:
as §2
Target sequence in this assay (P31389 whole entry): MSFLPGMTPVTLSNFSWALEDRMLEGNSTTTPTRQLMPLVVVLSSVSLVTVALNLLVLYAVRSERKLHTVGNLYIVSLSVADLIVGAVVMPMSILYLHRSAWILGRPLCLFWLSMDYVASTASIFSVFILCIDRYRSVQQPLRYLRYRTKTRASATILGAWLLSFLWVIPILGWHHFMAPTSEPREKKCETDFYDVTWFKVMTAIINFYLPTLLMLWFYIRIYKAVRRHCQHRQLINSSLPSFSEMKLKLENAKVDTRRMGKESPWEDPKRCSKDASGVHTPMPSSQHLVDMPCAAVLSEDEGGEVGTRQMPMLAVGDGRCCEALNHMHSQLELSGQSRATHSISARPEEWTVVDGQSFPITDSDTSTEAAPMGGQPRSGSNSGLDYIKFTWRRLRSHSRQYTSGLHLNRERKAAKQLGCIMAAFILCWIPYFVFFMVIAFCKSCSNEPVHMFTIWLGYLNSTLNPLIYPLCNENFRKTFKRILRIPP

Test [6] deals with Histamine H2 receptor (Cavia porcellus) (UniProt P47747). Description: Histamine H2 receptor antagonistic activity at a concentration of 0.1 uM on the isolated guinea pig right atrium. Format: functional, tissue-based. Particulars: Cardiac atrium.
Test [7] addresses Beta-1 adrenergic receptor (Cavia porcellus) (UniProt B0FL73). Description: Beta-1 Adrenergic receptor antagonistic activity at concentrations of 10 and 30 uM on the isolated guinea pig right atrium. Format: functional, tissue-based. To be noted: Cardiac atrium. In a few lines: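 Spontaneously beating guinea pig right atrium, isometric recording of chronotropic response. Cumulative isoprenaline (0.1-30 nM) curves as reference agonist. Incubation handled as in the H2 protocol. pK_B = -log[antagonist] + log(concentration ratio - 1).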

Test [8] concerns the target Muscarinic acetylcholine receptor M3 (Cavia porcellus) (UniProt Q8VH26). Description: muscarinic acetylcholine receptor M3 antagonistic activity at concentrations of 10 and 30 uM on the isolated guinea pig iluem. The test is classed as functional. In a few lines:
as §3

The target of test [9] is Serotonin 2 (5-HT2) receptor (Rattus norvegicus) (UniProt P30994+P08909+P14842). As to the kind of experiment: (§4) 5-hydroxytryptamine 2 receptor antagonistic activity on the rat tail artery determined by Schild plot. Format: functional, tissue-based. In a few lines:
(§5)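 Endothelium-denuded ventral tail artery segments from male Wistar rats (280-350 g), resting force 5 mN, 120 min equilibration with one 1 μM 5-HT priming. Two to three cumulative 5-HT (0.01-10 μM) curves per preparation.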

Test [10] deals with Adrenergic receptor alpha-1 (Rattus norvegicus) (UniProt P15823+P23944+P43140). Description: (§6) Alpha-1 adrenergic receptor antagonistic activity on the rat aorta determined by Schild plot. Format: functional, tissue-based. In a few lines:
(§7)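 Endothelium-denuded thoracic aortic rings from the same rats, mounted isometrically, resting force 20 mN. Equilibration 140 min with two primings of 0.1 μM (R)-phenylephrine. Cumulative (R)-phenylephrine (0.003-10 μM) curves recorded with 1 μM (±)-propranolol present.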

The target of test [11] is T1, Adrenergic receptor alpha-1 (Rattus norvegicus, UniProt P15823+P23944+P43140).
T1 sequence (P15823 whole entry): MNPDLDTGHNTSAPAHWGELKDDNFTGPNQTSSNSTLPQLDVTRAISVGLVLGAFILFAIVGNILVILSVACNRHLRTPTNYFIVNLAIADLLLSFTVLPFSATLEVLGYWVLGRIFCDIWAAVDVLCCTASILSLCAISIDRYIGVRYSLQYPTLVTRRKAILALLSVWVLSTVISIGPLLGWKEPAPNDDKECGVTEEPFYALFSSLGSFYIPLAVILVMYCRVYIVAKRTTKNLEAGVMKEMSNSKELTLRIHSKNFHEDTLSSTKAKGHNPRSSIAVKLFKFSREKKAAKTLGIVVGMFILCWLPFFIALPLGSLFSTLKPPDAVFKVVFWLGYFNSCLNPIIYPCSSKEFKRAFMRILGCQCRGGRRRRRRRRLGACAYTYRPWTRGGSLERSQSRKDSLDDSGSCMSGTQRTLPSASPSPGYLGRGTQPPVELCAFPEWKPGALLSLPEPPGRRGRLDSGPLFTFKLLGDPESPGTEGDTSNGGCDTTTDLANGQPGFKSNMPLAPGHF
T1 sequence (P23944 whole entry): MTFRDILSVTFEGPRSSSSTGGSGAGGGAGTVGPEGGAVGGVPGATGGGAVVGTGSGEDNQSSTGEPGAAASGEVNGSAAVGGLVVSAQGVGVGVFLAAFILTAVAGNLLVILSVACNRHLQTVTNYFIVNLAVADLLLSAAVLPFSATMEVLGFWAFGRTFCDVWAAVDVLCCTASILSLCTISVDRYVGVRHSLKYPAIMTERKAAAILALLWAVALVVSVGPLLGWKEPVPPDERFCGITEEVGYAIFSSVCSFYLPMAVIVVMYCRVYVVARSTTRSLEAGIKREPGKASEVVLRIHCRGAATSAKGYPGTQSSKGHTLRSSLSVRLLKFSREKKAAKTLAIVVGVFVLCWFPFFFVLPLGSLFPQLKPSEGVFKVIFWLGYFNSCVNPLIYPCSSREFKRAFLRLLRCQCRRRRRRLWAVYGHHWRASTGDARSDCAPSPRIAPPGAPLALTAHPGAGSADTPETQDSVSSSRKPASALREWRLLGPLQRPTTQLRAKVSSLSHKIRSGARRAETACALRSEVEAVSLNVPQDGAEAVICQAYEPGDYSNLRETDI
T1 sequence (P43140 whole entry): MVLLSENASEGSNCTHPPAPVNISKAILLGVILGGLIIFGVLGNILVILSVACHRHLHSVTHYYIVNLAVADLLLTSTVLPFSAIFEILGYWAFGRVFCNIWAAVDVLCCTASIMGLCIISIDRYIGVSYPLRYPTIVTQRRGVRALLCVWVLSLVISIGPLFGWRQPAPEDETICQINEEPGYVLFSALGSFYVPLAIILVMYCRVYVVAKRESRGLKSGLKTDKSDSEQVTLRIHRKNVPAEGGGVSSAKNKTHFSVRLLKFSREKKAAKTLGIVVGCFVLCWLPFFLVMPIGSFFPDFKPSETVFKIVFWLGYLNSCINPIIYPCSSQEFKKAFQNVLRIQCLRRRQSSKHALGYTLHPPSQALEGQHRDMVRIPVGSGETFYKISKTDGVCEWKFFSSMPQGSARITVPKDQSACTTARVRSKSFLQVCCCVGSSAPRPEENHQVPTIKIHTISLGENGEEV
The description is as §6. Format: functional, tissue-based. In a few lines:
as §7

For test [12], the target named is Serotonin 2 (5-HT2) receptor (Rattus norvegicus, UniProt P30994+P08909+P14842). The test is described as §4. Format: functional, tissue-based. In a few lines: as §5
Test [13] concerns the target Histamine H1 receptor (Cavia porcellus) (UniProt P31389). As to the kind of experiment: Histamine H1 receptor antagonistic activity at a concentration of 3 and 10 uM on the isolated guinea pig iluem. The test is classed as functional. In a few lines: as §2
Target sequence in this assay (P31389 whole entry): as the sequence (P31389 whole entry) above
Test [14] has as its target Histamine H2 receptor (Cavia porcellus) (UniProt P47747). As to the kind of experiment: Histamine H2 receptor antagonistic activity on the isolated guinea pig right atrium determined by Schild plot. Particulars: Cardiac atrium. Format: functional, tissue-based.
Test [15] shares this target. As to the kind of experiment: Histamine H2 receptor antagonistic activity at concentrations of 0.03,0.1 and 0.3 uM on the isolated guinea pig right atrium. The test is classed as functional, tissue-based. Particulars: Cardiac atrium.
For test [16] the target is unchanged. Description: Histamine H2 receptor antagonistic activity at a concentration of 0.3 uM on the isolated guinea pig right atrium. The test is classed as functional, tissue-based. Particulars: Cardiac atrium.
The target in test [17] is Muscarinic acetylcholine receptor M3 (Cavia porcellus) (UniProt Q8VH26). To be noted: 10 uM.
Test [18] has as its target Histamine H2 receptor (Cavia porcellus) (UniProt P47747). Description: Potency to inhibit the positive chronotropic response (H2-antagonism) of guinea pig right atrium relative to cimetidine. The test is classed as functional, tissue-based. Particulars: Cardiac atrium.
For test [19], the target named is Histamine H1 receptor (Cavia porcellus) (UniProt P31389). As to the kind of experiment: Histamine H1 receptor antagonistic activity on the isolated guinea pig ileum determined by Schild plot.
Target sequence in this assay (P31389 whole entry, looked up): as the sequence (P31389 whole entry) above
Test [20] deals with Histamine H2 receptor (Cavia porcellus) (UniProt P47747). To be noted: Cardiac atrium.
Test [21] has the same target. As to the kind of experiment: Histamine H2 receptor antagonistic activity at a concentration of 0.03 and 1 uM on the isolated guinea pig right atrium. The test is classed as functional, tissue-based. Particulars: Cardiac atrium.

Structures are written as SMILES.

We go through five molecules from ChEMBL document CHEMBL1126247, “Iodoaminopotentidine and related compounds: a new class of ligands with high affinity and selectivity for the histamine H2 receptor” (J Med Chem, 1992).

Histamine H2 receptor (Cavia porcellus), sequence (P47747 whole entry): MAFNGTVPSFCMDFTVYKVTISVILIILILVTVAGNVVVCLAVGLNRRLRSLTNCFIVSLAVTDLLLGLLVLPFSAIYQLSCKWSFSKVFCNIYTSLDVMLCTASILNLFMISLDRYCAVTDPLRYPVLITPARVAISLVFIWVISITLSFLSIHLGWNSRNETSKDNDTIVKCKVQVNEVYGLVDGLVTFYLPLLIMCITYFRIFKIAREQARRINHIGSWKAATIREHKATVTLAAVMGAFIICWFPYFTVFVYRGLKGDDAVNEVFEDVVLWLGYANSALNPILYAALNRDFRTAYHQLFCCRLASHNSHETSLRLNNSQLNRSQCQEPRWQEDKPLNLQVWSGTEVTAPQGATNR
Serotonin 2 (5-HT2) receptor (Rattus norvegicus), sequence (P08909 whole entry, looked up): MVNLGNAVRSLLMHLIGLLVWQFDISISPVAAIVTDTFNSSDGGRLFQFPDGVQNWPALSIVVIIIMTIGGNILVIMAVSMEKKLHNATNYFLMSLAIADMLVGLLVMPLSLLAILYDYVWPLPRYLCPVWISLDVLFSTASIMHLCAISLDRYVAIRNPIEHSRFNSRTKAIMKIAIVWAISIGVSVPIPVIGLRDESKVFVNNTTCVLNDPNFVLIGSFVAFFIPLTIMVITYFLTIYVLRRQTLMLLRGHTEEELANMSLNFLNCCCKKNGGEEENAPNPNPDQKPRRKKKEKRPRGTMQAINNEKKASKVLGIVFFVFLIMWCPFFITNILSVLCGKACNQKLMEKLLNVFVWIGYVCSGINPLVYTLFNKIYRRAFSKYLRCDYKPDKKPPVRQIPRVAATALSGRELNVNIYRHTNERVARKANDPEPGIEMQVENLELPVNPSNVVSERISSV
Serotonin 2 (5-HT2) receptor (Rattus norvegicus), sequence (P14842 whole entry, looked up): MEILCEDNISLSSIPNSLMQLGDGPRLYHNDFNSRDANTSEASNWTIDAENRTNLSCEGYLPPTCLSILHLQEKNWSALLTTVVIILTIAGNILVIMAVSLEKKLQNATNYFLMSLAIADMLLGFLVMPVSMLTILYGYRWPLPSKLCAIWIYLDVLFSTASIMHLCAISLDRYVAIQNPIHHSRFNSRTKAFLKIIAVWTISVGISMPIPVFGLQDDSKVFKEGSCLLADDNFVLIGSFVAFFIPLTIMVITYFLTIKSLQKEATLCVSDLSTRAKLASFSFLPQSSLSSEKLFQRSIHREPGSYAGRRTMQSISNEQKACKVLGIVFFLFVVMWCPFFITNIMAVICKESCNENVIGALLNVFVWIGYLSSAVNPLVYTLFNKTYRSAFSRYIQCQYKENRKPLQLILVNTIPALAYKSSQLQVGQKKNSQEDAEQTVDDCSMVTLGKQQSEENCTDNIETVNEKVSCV
Serotonin 2 (5-HT2) receptor (Rattus norvegicus), sequence (P30994 whole entry, looked up): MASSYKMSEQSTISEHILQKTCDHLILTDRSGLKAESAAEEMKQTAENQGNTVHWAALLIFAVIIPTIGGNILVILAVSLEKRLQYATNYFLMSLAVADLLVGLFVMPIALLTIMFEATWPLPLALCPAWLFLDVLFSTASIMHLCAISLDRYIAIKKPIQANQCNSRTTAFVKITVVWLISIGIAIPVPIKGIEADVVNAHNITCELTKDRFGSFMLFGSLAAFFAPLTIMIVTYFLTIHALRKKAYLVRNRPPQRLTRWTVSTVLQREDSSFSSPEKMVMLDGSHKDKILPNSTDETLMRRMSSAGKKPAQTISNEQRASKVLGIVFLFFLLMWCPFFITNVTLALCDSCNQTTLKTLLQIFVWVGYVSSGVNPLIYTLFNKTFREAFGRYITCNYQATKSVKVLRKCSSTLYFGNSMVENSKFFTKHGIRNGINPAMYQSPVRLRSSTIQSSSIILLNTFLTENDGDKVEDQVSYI
Beta-1 adrenergic receptor (Cavia porcellus), sequence (B0FL73 1-467): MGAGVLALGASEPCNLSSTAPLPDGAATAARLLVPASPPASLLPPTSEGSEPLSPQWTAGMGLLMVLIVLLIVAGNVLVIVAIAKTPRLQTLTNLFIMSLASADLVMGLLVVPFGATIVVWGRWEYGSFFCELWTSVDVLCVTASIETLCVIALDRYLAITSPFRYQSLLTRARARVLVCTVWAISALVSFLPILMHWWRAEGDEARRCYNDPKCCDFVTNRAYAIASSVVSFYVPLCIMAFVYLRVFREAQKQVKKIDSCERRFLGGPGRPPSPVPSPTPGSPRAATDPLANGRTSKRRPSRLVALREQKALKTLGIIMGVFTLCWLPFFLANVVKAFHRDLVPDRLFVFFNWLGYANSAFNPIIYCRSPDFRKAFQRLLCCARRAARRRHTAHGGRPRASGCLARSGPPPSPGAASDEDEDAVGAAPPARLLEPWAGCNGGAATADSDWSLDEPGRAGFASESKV
Histamine H2 receptor, sequence (P47747 whole entry): as the sequence (P47747 whole entry) above
Histamine H1 receptor, sequence (P31389 whole entry): as the sequence (P31389 whole entry) above
Muscarinic acetylcholine receptor M3, sequence (Q8VH26 whole entry): as the sequence (Q8VH26 1-587) above

Molecule `N#CN/C(=N\CCNC(=O)c1cc(I)c(N)c(I)c1)NCCCOc1cccc(CN2CCCCC2)c1` showed a Relative potency in [1] of 2460%. For the same molecule, the Kb is 0.0162 µM on Histamine H2 receptor, 1.58 µM on Histamine H1 receptor and 1.7 µM in test [4]. Besides, the Slope came out at 1.04 in test [2] and 0.91 in test [5]. The molecule further had a pKB in test [3] of 7.79.

Consider `N#CN/C(=N\CCNc1ccccc1[N+](=O)[O-])NCCCOc1cccc(CN2CCCCC2)c1`, for which, in [1], the Relative potency amounted to 1120%. This molecule registered a pKB in [6] of 7.45.

For `N#CN/C(=N\CCNC(=O)c1ccc(N)c(I)c1)NCCCOc1cccc(CN2CCCCC2)c1`, the pKB in test [7] was found to be 4.77; in test [8], 5.49; in test [13] it was 5.96; in test [15], 7.52. In addition, in [1], the Relative potency is 1440%. Further, the Slope is 1.09 in test [9], 1.29 in test [10] and 0.9 in [14]. In addition, the pA2 in [11] amounted to 5.59; in test [12], 6.06.

As for `N#CN/C(=N\CCNC(=O)c1cccc(I)c1)NCCCOc1cccc(CN2CCCCC2)c1`, the pKB amounted to 7.57 in [16], 5.61 in [17] and 7.62 in test [20]. In addition, the Relative potency in [18] came to 1480%. Moreover, the Slope in test [19] is 1.25.

In the case of `N#CN/C(=N\CCNc1ccccc1[N+](=O)[O-])NCCCCOc1cccc(CN2CCCCC2)c1`, the Relative potency in [1] is 4360%. The negative-log KB (pKB) in test [21] turned out to be 8.04.
